From PubChem
This is a sample that favours compounds with a hit; in the whole collection about 9.6% have one here.
Lmaj promast: inhibitors of Leishmania major promastigote growth; 9% of 200,000 active; inhibition, % at 10 µM; AID 1063; Leishmania major promastigotes, resazurin fluorescence viability; in the data active = inhibition above about 50%;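 also: promastigotes grown with compound for 44 hours at 28 °C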
TNAP inh noacc: blocks human TNAP activity with no phosphate acceptor present; P05186; inhibition, % at 20 µM; purified TNAP, CDP-star luminescence, 30 min; 0.26% of 200,000 active;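 active = tissue-nonspecific alkaline phosphatase inhibition above about 50% at 20 µM in the single-dose screen, limit read from the data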;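 also: 0% = DMSO negative control and 100% = EDTA positive control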
Target sequence (P05186 whole entry, looked up): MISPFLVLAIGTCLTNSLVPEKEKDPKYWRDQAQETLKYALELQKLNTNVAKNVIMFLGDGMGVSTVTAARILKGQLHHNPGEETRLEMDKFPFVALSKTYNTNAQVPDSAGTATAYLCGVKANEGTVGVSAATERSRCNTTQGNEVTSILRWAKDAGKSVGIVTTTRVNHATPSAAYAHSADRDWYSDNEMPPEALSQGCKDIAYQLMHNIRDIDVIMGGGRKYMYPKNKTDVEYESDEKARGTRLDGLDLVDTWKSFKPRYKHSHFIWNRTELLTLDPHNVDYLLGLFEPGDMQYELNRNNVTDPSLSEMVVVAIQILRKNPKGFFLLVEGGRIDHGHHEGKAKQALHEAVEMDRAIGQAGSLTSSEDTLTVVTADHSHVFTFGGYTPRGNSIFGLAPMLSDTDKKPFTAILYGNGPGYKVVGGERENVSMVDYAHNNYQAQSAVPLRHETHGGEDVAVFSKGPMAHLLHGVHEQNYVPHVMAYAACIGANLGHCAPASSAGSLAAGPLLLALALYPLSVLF
TNAP act hi DEA: increases human TNAP activity under high phosphate acceptor concentration | P05186 | purified TNAP, CDP-star luminescence, 1 M DEA, 30 min; hits give high values; 0 = EDTA background, 1 = DMSO-only activity | 200,000 tested, under 10 active | activation factor at 20 µM;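 active = activation factor at least 2 at 20 µM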
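system = human TNAP | amount = enzyme diluted 1/800 final | reagent = 100 µM CDP-star substrate | signal = luminescent substrate turnover signal | dosing = one dose, 20 µM | benchmarks = EDTA negative control, DMSO positive control | measure = activation factor | timing = 30 min reaction, room temperature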
HCT116 bCat-KO: beta-catenin-lacking colon tumor cell growth suppression. HCT116 beta-catenin knockout viability, CellTiter-Glo, 60 h; hits give low values. viability, % at 10 µM. 1.5% of 140,000 active. AID 818;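 active = viability at or under a set limit, the compound median less 4 SD, cut at about 6% in these data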;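 also: 0% = Hyamine 1622 control at 20 µM and 100% = untreated cell control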
PTEN del growth: PTEN-deleted cell growth suppression; HCT116 PTEN-null viability, CellTiter-Glo, 60 h; hits give low values; viability, % at 10 µM; 1.2% of 140,000 active; AID 827;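 active = viability at or below a set limit, 4 SD under the median of all tested compounds, cut at about 3.7% in these data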;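 also: PTEN knockout HCT116 line with beta catenin targeted HCT116 as companion control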
TNAP inh hiacc: inhibitors of human TNAP at high phosphate acceptor concentration; purified TNAP, CDP-star luminescence, 1 M DEA; inhibition, % at 20 µM; 0.03% of 200,000 active; AID 1135;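 active = over 50% inhibition of tissue-nonspecific alkaline phosphatase at 20 µM in the single-dose screen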;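 also: plate controls were DMSO wells for no effect and EDTA-quenched wells as full inhibition for full effect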
The depositor's hits bear a star; . = no result shown.

SMILES	Lmaj promast	TNAP inh noacc	TNAP act hi DEA	HCT116 bCat-KO	PTEN del growth	TNAP inh hiacc
O=C(Nc1ccn(Cc2ccc(Cl)cc2)n1)c1ccc2c(c1)OCO2	-6	-5	1	83	84	-2
CCOc1ccc(NS(=O)(=O)c2ccc3c(c2)oc(=O)n3C)cc1	-4	-6	1	102	93	-2
COc1ccccc1-c1nc(SCC(=O)NCC2CCCO2)c2c(=O)n(C)c(=O)n(C)c2n1 (stereo unspecified)	16	-5	1	.	.	2
O=c1c2ccccc2nc2n1CC/C2=C\c1ccccc1[N+](=O)[O-]	1	-11	1.1	88	65	-6
COc1ccccc1-c1cc(C(=O)N2CCc3ccccc3C2)c2ccccc2n1	100*	-9	1.1	52	48	-5
COc1ccc(NS(=O)(=O)c2cccc(C(=O)N/N=C/c3cccs3)c2)cc1	53*	-12	1.1	80	85	-6
c1ccc(Cn2c(-c3ccccc3)nc3nc4ccccc4nc32)cc1	84*	-12	1	84	76	-5
COc1cc(C2C3=C(CC(C)(C)CC3=O)OC(N)=C2[N+](=O)[O-])ccc1O (stereo unspecified)	-5	-2	1	91	88	-4
CC1=Nn2c(nnc2-c2cc(-c3ccccc3)n[nH]2)SC1	23	51*	1	65	81	-1
CN1CCN(NC(=O)c2cn(-c3ccccc3)nc2-c2cccc(Br)c2)CC1	35	-8	1	.	.	-1
COc1ccc(C(CC(=O)O)NC(=O)Cc2ccccc2)cc1OC (stereo unspecified)	-7	-4	1	95	100	3
CCOc1ccc2ncc(S(=O)(=O)c3ccccc3)c(N3CCN(c4ccc(OC)cc4)CC3)c2c1	100*	-2	1	74	70	-1
COc1ccc(C(C(=O)NC(C)(C)C)N(Cc2ccc(C)cc2)C(=O)CCC(=O)Nc2cc(C)on2)cc1 (stereo unspecified)	94*	-1	1	.	.	1
CCCOc1ccccc1N/C(N)=N/c1nc(C)cc(C)n1	90*	-8	1	.	.	-4
Cc1cccc(N(C(=O)CCC(=O)Nc2cc(C)on2)C(C(=O)NC2CCCC2)c2ccc(C)o2)c1 (stereo unspecified)	89*	-6	1	.	.	-2
COc1ccc(Cn2c(SCc3ccccc3C)nc3cc(OC)c(OC)cc3c2=N)cc1	100*	-6	1	1.6*	1.1*	-5
CC(=O)Nc1ccc(S(=O)(=O)Nc2nc3ccccc3nc2N2CCCCCC2)cc1	-6	-10	1	98	100	0
C#CCNC(=O)C1=C[C@@H](C)C[C@@H](OCc2ccc(CO)cc2)O1	0	-9	1.1	.	.	-5
Cc1c(NC(=O)COC(=O)C(c2ccc(Cl)cc2)C(C)C)c(=O)n(-c2ccccc2)n1C (stereo unspecified)	2	-7	1	60	74	1
Oc1ccc(CN2CCN(Cc3ccccc3)CC2)c2cccnc12	100*	.	.	2.4*	2.0*	.
CCOc1ccc(NS(=O)(=O)c2cc(OCC(N)=O)c(C)cc2Cl)cc1	10	-11	1.1	84	91	-7
COc1cc(O)ccc1/C=N/NC(=O)c1ccc([N+](=O)[O-])cc1	4	10	1	.	.	4
COc1ccc(N2CCN(c3nc4ccccc4nc3NS(=O)(=O)c3ccccc3)CC2)cc1	-2	-7	1	88	96	-2
CCCC12CN3CC(C)(CN(C1)C3c1ccco1)C2=O (stereo unspecified)	7	3	1.1	.	.	-8
CN1/C(=C\C(=S)NC(=O)c2ccccc2Cl)C(C)(C)c2ccccc21	45	27	0.8	14	14	19
CC1(C)C(c2ccccc2)=NC(c2ccc(Br)cc2)N1O (stereo unspecified)	-8	-5	1	.	.	-1
N#C/C(=N\Nc1ccc(F)cc1)C(=N)N1CCCCC1	78*	-3	1	98	103	-4
CCOC(=O)c1c(NC(=O)CSc2nnc(-c3cccnc3)n2Cc2ccco2)sc(C)c1C	53*	-1	1	74	70	-1
Nc1nc(-c2ccccc2)nc2sc3c(c12)CCCC3	60*	-1	1	69	64	2
